Data published in ChEMBL document CHEMBL1155840, “Sesquiterpenes from Celastrus vulcanicola as photosynthetic inhibitors” (J Nat Prod, 2008).
Activity calls are given as the source filed them. The calls are words filed in the database; no cut-off is given here.

Tests used:
Spinacia oleracea [1] = test: Effect on photosystem 2 interaction site in spinach thylakoid membrane assessed as chlorophil-a fluorescence parameter at 10 uM; assay type: cell membranes
[2] = (§1) Inhibition of photosynthetic phosphorylation from water to methyl viologen in spinach leaves chloroplast; assay type: functional, Spinacia oleracea; conditions: read-out: I50
Outline: (§2)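 Isolated spinach chloroplasts (20 μg Chl/mL) osmotically ruptured in 100 mM sorbitol, 10 mM KCl, 5 mM MgCl₂, 0.001 M Na⁺-tricine, with 1 mM ADP, 3 mM Pi and 0.05 mM MV. ATP formed was calculated from light-driven alkalization, back-titrated with HCl. I50 read from concentration-response plots; average of three replicates.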

Spinacia oleracea [3] = test: as §1; assay type: functional; outline: as §2
Spinacia oleracea [4] = test: Effect on uncoupled photosystem 2 in spinach chloroplast assessed as inhibition of electron transport rate of water to sodium silicomolybdate at 200 uM relative to control; parameters: scale not given: the % may be the effect or the level left
Outline: (§3)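 PSII water→silicomolybdate measured in the uncoupled electron flow mixture without MV, plus 200 μM SiMo and 10 μM DCMU. Run at 20 °C with a chloroplast-only blank. Activity given as % of control; average of three replicates.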

Spinacia oleracea [5] = test: Effect on ATP synthesis in spinach leaves chloroplast assessed as blockade of basal electron transport at 50 uM; assay type: functional
Outline: (§4)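 Spinach chloroplasts at 20 μg chlorophyll/mL, illuminated 1 min in basal electron transport medium (3 mL) with 0.05 mM MV as electron acceptor. Run at 20 °C with a chloroplast-only blank. Rates are in μequiv e⁻ h⁻¹ mg⁻¹ Chl; 100% is the control activity.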

Spinacia oleracea [6] = test: Effect on ATP synthesis in spinach leaves chloroplast assessed as blockade of phosphorylating electron transport at 50 uM; assay type: functional
Outline: (§5)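 Photophosphorylating noncyclic electron transport run as the basal assay (chloroplasts 20 μg Chl/mL, 1 min light, MV acceptor) with 1 mM ADP and 3 mM Pi added. Temperature 20 °C with a chloroplast-only blank. Activity expressed as % of control.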

Spinacia oleracea [7] = test: Effect on ATP synthesis in spinach leaves chloroplast assessed as blockade of basal electron transport at 300 uM; assay type: functional; outline: as §4
Spinacia oleracea [8] = test: Effect on ATP synthesis in spinach leaves chloroplast assessed as blockade of phosphorylating electron transport at 300 uM; assay type: functional; outline: as §5
Spinacia oleracea [9] = test: Effect on ATP synthesis in spinach leaves chloroplast assessed as blockade of uncoupled electron transport at 50 uM; assay type: functional
Outline: (§6)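 Uncoupled electron transport measured in basal medium with 6 mM NH₄Cl as uncoupler. Actinic light came from a projector lamp through a 5 cm 1% CuSO₄ filter for 2 min. Chloroplasts at 20 μg Chl/mL, 20 °C, blank with chloroplasts alone. Activity given as % of control.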

Spinacia oleracea [10] = test: Effect on ATP synthesis in spinach leaves chloroplast assessed as blockade of uncoupled electron transport at 300 uM; assay type: functional; outline: as §6
Spinacia oleracea [11] = test: Effect on uncoupled photosystem 1 in spinach chloroplast assessed as inhibition of electron transport rate of 2,6-dichlorophenol indophenol to methyl viologen at 200 uM relative to control; parameters: scale not given: the % may be the effect or the level left
Outline: (§7)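 Uncoupled PSI flow measured polarographically in 3 mL basal uncoupled medium. Donor was 100 μM DCPIP reduced by 300 μM sodium ascorbate, with 10 μM DCMU to block PSII, 6 mM NH₄Cl and 0.05 mM MV as acceptor. Run at 20 °C; % of control; average of three replicates.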

Spinacia oleracea [12] = test: Effect on uncoupled photosystem 1 in spinach chloroplast assessed as inhibition of electron transport rate of 2,6-dichlorophenol indophenol to methyl viologen at 300 uM relative to control; parameters: scale not given: the % may be the effect or the level left; outline: as §7
Spinacia oleracea [13] = test: Inhibition of H+ATPase activity in spinach thylakoid membranes at 300 uM; assay type: cell membranes
Outline: (§8)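 Thylakoid membrane-bound Mg²⁺-ATPase measured during ATP hydrolysis. Released inorganic phosphate determined colorimetrically.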

Spinacia oleracea [14] = test: Inhibition of light activated thylakoid membrane bound Mg+ATPase activity in spinach leaves at 100 uM relative to control; conditions: values are per cent of control; outline: as §8
Spinacia oleracea [15] = test: Inhibition of light activated thylakoid membrane bound Mg+ATPase activity in spinach leaves at 200 uM relative to control; conditions: values are per cent of control; outline: as §8
Spinacia oleracea [16] = test: Effect on photosystem 2 interaction site in spinach thylakoid membrane assessed as chlorophil-a fluorescence parameter at 150 uM; assay type: cell membranes
Outline: (§9)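 Freshly lysed spinach chloroplasts (20 μg Chl mL⁻¹) in the basal noncyclic electron transport medium were incubated with the compound for 5 min in the dark at room temperature. Rapid polyphasic Chl a fluorescence of PSII was then recorded at room temperature using a 2 s saturating pulse (2500 μmol […] s⁻¹, 650 nm LEDs). F0, Fm, Fv/Fm and area were read.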

Spinacia oleracea [17] = test: Effect on photosystem 2 interaction site in spinach thylakoid membrane assessed as chlorophil-a fluorescence parameter at 300 uM; assay type: cell membranes; outline: as §9
Spinacia oleracea [18] = test: Effect on photosystem 2 interaction site in spinach thylakoid membrane assessed as chlorophil-a fluorescence parameter at 600 uM; assay type: cell membranes; outline: as §9
Spinacia oleracea [19] = test: Effect on uncoupled photosystem 2 in spinach chloroplast assessed as inhibition of electron transport rate of water to 2,6-dicholorophenol indophenol at 50 uM relative to control; parameters: scale not given: the % may be the effect or the level left
Outline: (§10)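 Uncoupled PSII water→DCPIP followed as DCPIP-supported O₂ evolution, measured polarographically. Basal medium used 300 μM K₃[Fe(CN)₆] in place of MV, with 1 μM DBMIB, 50 μM DCPIP and 6 mM NH₄Cl. Run at 20 °C; % of control; average of three replicates.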

Spinacia oleracea [20] = test: Effect on uncoupled photosystem 2 in spinach chloroplast assessed as inhibition of electron transport rate of water to 2,6-dicholorophenol indophenol at 100 uM relative to control; parameters: scale not given: the % may be the effect or the level left; outline: as §10
Spinacia oleracea [21] = test: Effect on uncoupled photosystem 2 in spinach chloroplast assessed as inhibition of electron transport rate of water to 2,6-dicholorophenol indophenol at 200 uM relative to control; parameters: scale not given: the % may be the effect or the level left; outline: as §10
Spinacia oleracea [22] = test: Effect on uncoupled photosystem 2 in spinach chloroplast assessed as inhibition of electron transport rate of water to 2,6-dicholorophenol indophenol at 300 uM relative to control; parameters: scale not given: the % may be the effect or the level left; outline: as §10
Spinacia oleracea [23] = test: Effect on uncoupled photosystem 2 in spinach chloroplast assessed as inhibition of electron transport rate of water to sodium silicomolybdate at 50 uM relative to control; parameters: scale not given: the % may be the effect or the level left; outline: as §3
Spinacia oleracea [24] = test: Effect on uncoupled photosystem 2 in spinach chloroplast assessed as inhibition of electron transport rate of water to sodium silicomolybdate at 100 uM relative to control; parameters: scale not given: the % may be the effect or the level left; outline: as §3
Spinacia oleracea [25] = test: Effect on uncoupled photosystem 2 in spinach chloroplast assessed as inhibition of electron transport rate of water to sodium silicomolybdate at 300 uM relative to control; parameters: scale not given: the % may be the effect or the level left; outline: as §3
Spinacia oleracea [26] = test: Effect on uncoupled photosystem 1 in spinach chloroplast assessed as inhibition of electron transport rate of tetramethyl-p-benzohydroquinone to methyl viologen at 50 uM relative to control; parameters: scale not given: the % may be the effect or the level left
Outline: (§11)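 Uncoupled PSI flow TMQH₂→MV monitored polarographically at 20 °C in 3 mL basal electron medium. Additions were 100 μM TMQH₂/300 μM ascorbate, 10 μM DCMU and 6 mM NH₄Cl. Blank with chloroplasts alone; values as % of control; average of three replicates.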

Spinacia oleracea [27] = test: Effect on uncoupled photosystem 1 in spinach chloroplast assessed as inhibition of electron transport rate of tetramethyl-p-benzohydroquinone to methyl viologen at 100 uM relative to control; parameters: scale not given: the % may be the effect or the level left; outline: as §11
Spinacia oleracea [28] = test: Effect on uncoupled photosystem 1 in spinach chloroplast assessed as inhibition of electron transport rate of tetramethyl-p-benzohydroquinone to methyl viologen at 200 uM relative to control; parameters: scale not given: the % may be the effect or the level left; outline: as §11
Spinacia oleracea [29] = test: Effect on uncoupled photosystem 1 in spinach chloroplast assessed as inhibition of electron transport rate of tetramethyl-p-benzohydroquinone to methyl viologen at 300 uM relative to control; parameters: scale not given: the % may be the effect or the level left; outline: as §11
Spinacia oleracea [30] = test: Effect on uncoupled photosystem 1 in spinach chloroplast assessed as inhibition of electron transport rate of 2,6-dichlorophenol indophenol to methyl viologen at 50 uM relative to control; parameters: scale not given: the % may be the effect or the level left; outline: as §7
Spinacia oleracea [31] = test: Effect on uncoupled photosystem 1 in spinach chloroplast assessed as inhibition of electron transport rate of 2,6-dichlorophenol indophenol to methyl viologen at 100 uM relative to control; parameters: scale not given: the % may be the effect or the level left; outline: as §7
Spinacia oleracea [32] = test: Residual light activated thylakoid membrane bound Mg+ATPase activity in spinach leaves at 300 uM relative to control

Work on CN(C)C(=O)Nc1ccc(Cl)c(Cl)c1 yielded a Flu intensity (Spinacia oleracea [1]) of 1200.

CC(=O)O[C@H]1CC[C@@H](C)[C@]23OC(C)(C)[C@H]([C@H](OC(=O)/C=C/c4ccccc4)[C@H](OC(=O)c4ccccc4)[C@]12C)[C@H]3O showed an IC50 [2] of 44 µM.

For CC(=O)O[C@H]1CC[C@](C)(O)[C@]23OC(C)(C)[C@H]([C@H](OC(=O)/C=C/c4ccccc4)[C@H](OC(=O)c4ccccc4)[C@]12C)[C@H]3OC(C)=O, the Activity (Spinacia oleracea [3]) was “inactive”.

CC(=O)O[C@H]1CC[C@](C)(O)[C@]23OC(C)(C)[C@H]([C@H](OC(=O)/C=C/c4ccccc4)[C@H](OC(=O)c4ccccc4)[C@]12C)[C@H]3O gave an Activity (Spinacia oleracea [4]) of 21%, an IC50 [2] of 25 µM and an inhibition (Spinacia oleracea [5]) of 83%. For the same compound, the inhibition (Spinacia oleracea [6]) was 79%, the inhibition (Spinacia oleracea [7]) was 32% and the inhibition (Spinacia oleracea [8]) was 68%. For the same compound, the inhibition (Spinacia oleracea [9]) was 26%, the inhibition (Spinacia oleracea [10]) was 52% and the Activity (Spinacia oleracea [11]) was 100%. It also gave an Activity (Spinacia oleracea [12]) of 100%, an inhibition (Spinacia oleracea [13]) of 13% and a residual activity (Spinacia oleracea [14]) of 91%. The residual activity (Spinacia oleracea [15]) was 89%, the Flu intensity (Spinacia oleracea [16]) was 1220 and the Flu intensity (Spinacia oleracea [17]) was 1260. It also gave a Flu intensity (Spinacia oleracea [18]) of 875, an Activity (Spinacia oleracea [19]) of 93% and an Activity (Spinacia oleracea [20]) of 80%. For the same compound, the Activity (Spinacia oleracea [21]) was 71%, the Activity (Spinacia oleracea [22]) was 64% and the Activity (Spinacia oleracea [23]) was 32%. The Activity (Spinacia oleracea [24]) was 32%, the Activity (Spinacia oleracea [25]) was 11% and the Activity (Spinacia oleracea [26]) was 115%. For the same compound, the Activity (Spinacia oleracea [27]) was 129%, the Activity (Spinacia oleracea [28]) was 120% and the Activity (Spinacia oleracea [29]) was 131%. For the same compound, the Activity (Spinacia oleracea [30]) was 106%, the Activity (Spinacia oleracea [31]) was 100% and the residual activity (Spinacia oleracea [32]) was 87%.
